Values after ≈ are worked out from the molar mass of the structure shown. Active and inactive are the calls of the source. No cut-off for these calls is given here.
Columns and labels:
Salmonella typhimurium [1] = assay: Antibacterial activity against Salmonella typhimurium ATCC 13311 assessed as bacterial growth inhibition after overnight incubation by spot-on-lawn assay; format: functional, Salmonella enterica subsp. enterica serovar Typhimurium; conditions: Salmonella enterica
In short: (§1)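 Overnight cultures were grown in Luria broth at 37 °C and used to seed 5 mL soft agar (0.75%) in the same medium, poured over 1.5% hard agar. Compounds in MQ-H2O or DMSO were two-fold serially diluted from stock, and 10 µL of each was spotted. After drying, plates were incubated overnight at 37 °C. Growth inhibition at each spot was scored, and MIC was taken from triplicates.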

Escherichia coli [2] = assay: Antibacterial activity against Escherichia coli ATCC 25922 assessed as bacterial growth inhibition after overnight incubation by spot-on-lawn assay; format: functional; in short: as §1
Pseudomonas aeruginosa [3] = assay: Antibacterial activity against Pseudomonas aeruginosa ATCC 14207 assessed as bacterial growth inhibition after overnight incubation by spot-on-lawn assay; format: functional; in short: as §1
Enterococcus faecalis [4] = assay: Antibacterial activity against Enterococcus faecalis ATCC 7080 assessed as bacterial growth inhibition after overnight incubation by spot-on-lawn assay; format: functional
In short: (§2)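 Lawns were prepared in All Purpose Tween medium at 25 °C: overnight cultures went into 5 mL soft agar (0.75%) poured onto 1.5% agar plates. Aqueous or DMSO solutions were two-fold serially diluted, and 10 µL aliquots were spotted and dried. Plates were incubated overnight at 25 °C. Inhibition was read at the spot locations, and MIC was based on triplicates.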

Listeria monocytogenes [5] = assay: Antibacterial activity against Listeria monocytogenes ATCC 15313 assessed as bacterial growth inhibition after overnight incubation by spot-on-lawn assay; format: functional; in short: as §2
Staphylococcus aureus [6] = assay: Antibacterial activity against Staphylococcus aureus ATCC 25923 assessed as bacterial growth inhibition after overnight incubation by spot-on-lawn assay; format: functional
In short: (§3)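 Tryptic Soy Broth at 25 °C was used for culture and for the 0.75% soft-agar overlay, which was seeded from overnight cultures and poured onto 1.5% agar. Two-fold dilution series in MQ-H2O or DMSO were spotted (10 µL), dried, and incubated overnight at 25 °C. Growth inhibition at each spot was recorded, and MIC was derived from triplicate assays.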

Acinetobacter baumannii [7] = assay: Antibacterial activity against Acinetobacter baumannii ATCC 19606 assessed as bacterial growth inhibition after overnight incubation by spot-on-lawn assay; format: functional; conditions: ATCC 19606 = CIP 70.34 = JCM 6841; in short: as §1
Salmonella typhimurium [8] = assay: Antibacterial activity against Salmonella typhimurium ATCC 13311 assessed as bacterial growth inhibition at 250 mg/ml after overnight incubation by spot-on-lawn assay; format: functional, organism-based; conditions: Salmonella enterica subsp. enterica serovar Typhimurium; in short: as §1
Escherichia coli [9] = assay: Antibacterial activity against Escherichia coli ATCC 25922 assessed as bacterial growth inhibition at 250 mg/ml after overnight incubation by spot-on-lawn assay; format: functional, organism-based; in short: as §1
Acinetobacter baumannii [10] = assay: Antibacterial activity against Acinetobacter baumannii ATCC 19606 assessed as bacterial growth inhibition at 250 mg/ml after overnight incubation by spot-on-lawn assay; format: functional, organism-based; conditions: ATCC 19606 = CIP 70.34 = JCM 6841; in short: as §1
Pseudomonas aeruginosa [11] = assay: Antibacterial activity against Pseudomonas aeruginosa ATCC 14207 assessed as bacterial growth inhibition at 250 mg/ml after overnight incubation by spot-on-lawn assay; format: functional, organism-based; in short: as §1
Listeria monocytogenes [12] = assay: Antibacterial activity against Listeria monocytogenes ATCC 15313 assessed as bacterial growth inhibition at 250 mg/ml after overnight incubation by spot-on-lawn assay; format: functional, organism-based; in short: as §2
Enterococcus faecalis [13] = assay: Antibacterial activity against Enterococcus faecalis ATCC 7080 assessed as bacterial growth inhibition at 250 mg/ml after overnight incubation by spot-on-lawn assay; format: functional, organism-based; in short: as §2
Staphylococcus aureus [14] = assay: Antibacterial activity against Staphylococcus aureus ATCC 25923 assessed as bacterial growth inhibition at 250 mg/ml after overnight incubation by spot-on-lawn assay; format: functional, organism-based; in short: as §3

SMILES	MIC (Salmonella typhimurium [1]) [mg/mL]	MIC (Escherichia coli [2]) [mg/mL]	MIC (Pseudomonas aeruginosa [3]) [mg/mL]	MIC (Enterococcus faecalis [4]) [mg/mL]	MIC (Listeria monocytogenes [5]) [mg/mL]	MIC (Staphylococcus aureus [6]) [mg/mL]	MIC (Acinetobacter baumannii [7]) [mg/mL]	Activity (Salmonella typhimurium [8])	Activity (Escherichia coli [9])	Activity (Acinetobacter baumannii [10])	Activity (Pseudomonas aeruginosa [11])	Activity (Listeria monocytogenes [12])	Activity (Enterococcus faecalis [13])	Activity (Staphylococcus aureus [14])
C[C@H]1N[C@H](C)C(=O)NNC1=O	–	–	–	–	–	–	–	inactive	inactive	inactive	inactive	inactive	inactive	inactive
C[C@H]1N[C@H](CCCCN)C(=O)NNC1=O	62 (≈ 289 mM)	31 (≈ 145 mM)	–	16 (≈ 74.7 mM)	16 (≈ 74.7 mM)	62 (≈ 289 mM)	62 (≈ 289 mM)	–	–	–	–	–	–	–
C[C@@H]1N[C@@H](C)C(=O)NNC1=O	–	–	–	–	–	–	–	inactive	inactive	inactive	inactive	inactive	inactive	inactive

The next lines start with results.

MIC (Salmonella typhimurium [1]) [mg/mL]	MIC (Escherichia coli [2]) [mg/mL]	MIC (Pseudomonas aeruginosa [3]) [mg/mL]	MIC (Enterococcus faecalis [4]) [mg/mL]	MIC (Listeria monocytogenes [5]) [mg/mL]	MIC (Staphylococcus aureus [6]) [mg/mL]	MIC (Acinetobacter baumannii [7]) [mg/mL]	SMILES	Activity (Salmonella typhimurium [8])	Activity (Escherichia coli [9])	Activity (Acinetobacter baumannii [10])	Activity (Pseudomonas aeruginosa [11])	Activity (Listeria monocytogenes [12])	Activity (Enterococcus faecalis [13])	Activity (Staphylococcus aureus [14])
26 (≈ 165 mM)	3.2 (≈ 20.4 mM)	52 (≈ 331 mM)	26 (≈ 165 mM)	26 (≈ 165 mM)	26 (≈ 165 mM)	–	C[C@@H]1N[C@H](C)C(=O)NNC1=O	–	–	–	–	–	–	–
19 (≈ 133 mM)	2.3 (≈ 16.1 mM)	38 (≈ 265 mM)	–	38 (≈ 265 mM)	75 (≈ 524 mM)	19 (≈ 133 mM)	C[C@@H]1NCC(=O)NNC1=O	–	–	–	–	–	–	–
0.98 (≈ 6.85 mM)	0.06 (≈ 0.419 mM)	3.9 (≈ 27.2 mM)	2 (≈ 14 mM)	2 (≈ 14 mM)	2 (≈ 14 mM)	0.12 (≈ 0.838 mM)	C[C@H]1NCC(=O)NNC1=O	–	–	–	–	–	–	–
3.9 (≈ 18.2 mM)	0.49 (≈ 2.29 mM)	62 (≈ 289 mM)	62 (≈ 289 mM)	7.8 (≈ 36.4 mM)	31 (≈ 145 mM)	0.98 (≈ 4.57 mM)	C[C@H]1N[C@@H](CCCCN)C(=O)NNC1=O	–	–	–	–	–	–	–

Reference: ChEMBL document CHEMBL4680061, “Unveiling the active isomer of cycloalanopine, a cyclic opine from Lactobacillus rhamnosus LS8, through synthesis and analog production” (2020)
